Test results from ChEMBL document CHEMBL2429784, “Withanolide-based steroids from the cultured soft coral Sinularia brassica” (2013).

Columns and labels:
Format in all cases: functional
Settings in all cases: read-out: ED50 (the source's name)
[1] = tested on: MOLT-4; assay: Cytotoxicity against human MOLT4 cells by Alamar blue assay
Outline: (§1)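 Cell lines from ATCC. Growth inhibition measured by Alamar Blue read-out. ED50 reported as mean ± SEM of triplicate determinations; inactivity cutoff set at ED50 > 10 μM. 5-Fluorouracil run as positive control.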

[2] = tested on: HT-29; assay: Cytotoxicity against human HT-29 cells by Alamar blue assay; outline: as §1
[3] = tested on: P388; assay: Cytotoxicity against mouse P388 cells by Alamar blue assay; outline: as §1
[4] = tested on: K562; assay: Cytotoxicity against human K562 cells by Alamar blue assay; outline: as §1

C[C@H]1[C@H]2[C@H](C[C@H]3[C@@H]4CCC5=CC(=O)C=C[C@]5(C)[C@H]4CC[C@]23C)O[C@@]2(OC(=O)[C@@H](C)[C@H]2C)[C@H]1O
EC50 [1]: 9.9 µM
EC50 [2]: 7.5 µM

C[C@@H]1[C@H]([C@H]2OC(=O)[C@H](C)[C@H]2C)O[C@H]2C[C@H]3[C@@H]4CCC5=CC(=O)C=C[C@]5(C)[C@H]4CC[C@]3(C)[C@@H]12
EC50 [1]: 4.8 µM
EC50 [2]: 4.8 µM
EC50 [3]: 9.1 µM

C[C@@H]1[C@H]([C@H]2OC(=O)[C@@H](C)[C@H]2C)O[C@H]2C[C@H]3[C@@H]4CCC5=CC(=O)C=C[C@]5(C)[C@H]4CC[C@]3(C)[C@@H]12
EC50 [4]: 8.7 µM

O=c1[nH]cc(F)c(=O)[nH]1 [FLUOROURACIL]
EC50 [1]: 7.7 µM
EC50 [4]: 21 µM
EC50 [2]: 7.7 µM
EC50 [3]: 6.2 µM
